Assay results as given in ChEMBL document CHEMBL1134677, “Synthesis and biological evaluation of a novel series of furans: ligands selective for estrogen receptor alpha” (J Med Chem, 2001).

Tests used:
[1] = target: Estrogen receptor beta (Homo sapiens) (UniProt Q92731); assay: Relative binding affinity towards estrogen receptor 2 determined by a competitive radiometric binding assay using 10 nM [3H]estradiol as the radioligand
How it was run: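 Competitive radiometric binding with purified human ERβ and 10 nM [3H]estradiol tracer. Hydroxylapatite captured the bound complex. Incubation was at 0 °C for 18–24 h. Competitors were dissolved in 1:1 DMF:TEA. RBA is relative to estradiol (100%). Duplicate independent experiments were run, with CV <0.3.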

[2] = target: T1, Estrogen receptor (Homo sapiens) (UniProt P03372); assay: Relative binding affinity (RBA) for ER alpha (Estrogen receptor alpha) determined by a competitive radiometric binding assay using 10 nM [3H]estradiol as the radioligand
T1 sequence (whole entry): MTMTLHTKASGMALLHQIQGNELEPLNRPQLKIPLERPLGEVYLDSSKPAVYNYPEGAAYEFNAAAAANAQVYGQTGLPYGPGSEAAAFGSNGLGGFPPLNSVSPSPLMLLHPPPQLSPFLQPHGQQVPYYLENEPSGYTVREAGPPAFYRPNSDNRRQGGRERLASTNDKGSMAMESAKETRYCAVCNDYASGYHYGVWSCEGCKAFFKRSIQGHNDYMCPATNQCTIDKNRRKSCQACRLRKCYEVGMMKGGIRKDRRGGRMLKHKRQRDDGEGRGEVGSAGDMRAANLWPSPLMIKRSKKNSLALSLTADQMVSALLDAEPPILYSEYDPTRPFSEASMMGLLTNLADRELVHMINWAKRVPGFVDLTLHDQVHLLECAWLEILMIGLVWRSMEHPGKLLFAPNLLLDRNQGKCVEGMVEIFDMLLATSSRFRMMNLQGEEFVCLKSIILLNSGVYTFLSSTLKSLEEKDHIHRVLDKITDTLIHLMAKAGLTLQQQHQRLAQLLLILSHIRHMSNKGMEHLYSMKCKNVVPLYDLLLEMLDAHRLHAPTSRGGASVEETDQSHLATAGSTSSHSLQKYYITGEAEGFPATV
How it was run: (§1)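 Competitive radiometric binding with purified human ERα and 10 nM [3H]estradiol tracer. Bound receptor–ligand complex was adsorbed on hydroxylapatite. Incubation was at 0 °C for 18–24 h. Unlabeled competitors were dissolved in 1:1 DMF:TEA. RBA is expressed relative to estradiol (100%). Duplicate separate experiments were run, with CV <0.3.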

[3] = test system: Estrogen receptor (Ovis aries); assay: Relative binding affinity (RBA) for ER alpha using lamb uterine cytosol determined by a competitive radiometric binding assay using 10 nM [3H]estradiol as the radioligand; conditions: Uterus
[4] = target: T1, Estrogen receptor (Homo sapiens); assay: Relative binding affinity for Estrogen receptor alpha compared 10 nM [3H]estradiol; how it was run: as §1

Sequence of Estrogen receptor beta (Homo sapiens) (Q92731 whole entry): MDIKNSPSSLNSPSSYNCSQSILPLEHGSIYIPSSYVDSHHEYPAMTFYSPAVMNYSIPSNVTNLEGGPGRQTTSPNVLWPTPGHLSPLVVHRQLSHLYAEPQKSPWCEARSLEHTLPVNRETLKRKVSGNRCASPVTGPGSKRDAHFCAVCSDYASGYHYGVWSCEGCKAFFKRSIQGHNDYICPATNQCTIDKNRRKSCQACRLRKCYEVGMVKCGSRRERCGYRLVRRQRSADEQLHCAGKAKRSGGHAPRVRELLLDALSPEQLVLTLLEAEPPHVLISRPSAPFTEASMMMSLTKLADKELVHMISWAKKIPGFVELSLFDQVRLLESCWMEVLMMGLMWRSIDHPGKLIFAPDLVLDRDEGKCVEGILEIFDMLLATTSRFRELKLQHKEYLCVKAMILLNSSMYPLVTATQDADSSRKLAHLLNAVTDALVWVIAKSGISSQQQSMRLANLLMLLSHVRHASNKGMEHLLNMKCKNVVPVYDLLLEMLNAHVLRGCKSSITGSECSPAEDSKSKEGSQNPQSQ

| SMILES | relative binding affinity (RBA) [1] | relative binding affinity (RBA) [2] | relative binding affinity (RBA) [3] | relative binding affinity (RBA) [4] |
| --- | --- | --- | --- | --- |
| CCCc1c(-c2ccc(O)cc2)oc(-c2ccccc2)c1-c1ccc(O)cc1 | 15 | 140 | 3.6 |  |
| CCCc1c(-c2ccc(O)cc2)oc(-c2ccc(O)cc2)c1-c1ccc(O)cc1 | 1.8 | 100 | 3.6 |  |
| CCc1c(-c2ccc(O)cc2)oc(-c2ccc(O)cc2)c1-c1ccccc1 | 3 | 16.5 | 0.7 |  |
| CCc1c(-c2ccc(O)cc2)cc(-c2ccccc2)n1-c1ccc(O)cc1 |  |  | 0.5 |  |
| CCc1c(-c2ccc(O)cc2)oc(-c2ccccc2)c1-c1ccccc1 | 3.4 | 10.8 | 0.44 |  |
| CCc1c(-c2ccc(O)cc2)oc(-c2ccc(O)cc2)c1-c1ccc(O)cc1 |  | 140 | 6.5 |  |
| Oc1ccc(-c2cc(-c3ccccc3)c(-c3ccc(O)cc3)o2)cc1 |  |  | 0.13 |  |
| CCCc1c(-c2ccc(O)cc2)nn(-c2ccc(O)cc2)c1-c1ccc(O)cc1 |  |  |  | 49 |
| CCc1c(-c2ccccc2)oc(-c2ccc(O)cc2)c1-c1ccccc1 | 2 | 6.8 | 0.1 |  |

Next, values leading:

| relative binding affinity (RBA) [1] | relative binding affinity (RBA) [2] | relative binding affinity (RBA) [3] | relative binding affinity (RBA) [4] | SMILES |
| --- | --- | --- | --- | --- |
| 0.07 | 0.15 | 0.02 |  | CCc1c(-c2ccccc2)oc(-c2ccccc2)c1-c1ccc(O)cc1 |
| 0.89 |  |  | 75 | CC(C)Cc1c(-c2ccc(O)cc2)nn(-c2ccc(O)cc2)c1-c1ccc(O)cc1 |
| 0.25 | 8.7 | 0.84 |  | Oc1ccc(-c2oc(-c3ccc(O)cc3)c(-c3ccc(O)cc3)c2-c2ccc(O)cc2)cc1 |
|  |  | 0.03 |  | Oc1ccc(-c2cc(-c3ccccc3)c(-c3ccc(O)cc3)s2)cc1 |
|  |  | 0.04 |  | Oc1ccc(-c2cc(-c3ccc(O)cc3)c(-c3ccccc3)o2)cc1 |
| 7.1 | 82 | 4.6 |  | CCc1c(-c2ccc(O)cc2)oc(-c2ccccc2)c1-c1ccc(O)cc1 |
| 4.5 | 14.8 | 0.45 |  | CCc1c(-c2ccccc2)oc(-c2ccc(O)cc2)c1-c1ccc(O)cc1 |
| 0.62 | 40 | 2.9 |  | Cc1c(-c2ccc(O)cc2)oc(-c2ccc(O)cc2)c1-c1ccc(O)cc1 |
|  |  | 0.04 |  | Oc1ccc(-c2cc(-c3ccc(O)cc3)c(-c3ccccc3)s2)cc1 |
| 3.9 | 21 | 1.3 |  | CCCCc1c(-c2ccc(O)cc2)oc(-c2ccc(O)cc2)c1-c1ccc(O)cc1 |
